Measurements as given in the RNAGym collection of RNA variant scans (doi:10.1126/science.aae0568).
Fewer inactive variants are shown than the library holds.

B1: tRNA (parent)
chain: GUUCCGUUGGCGUAAUGGUAACGCGUCUCCCUCCUAAGGAGAAGACUGCGGGUUCGAGUCCCGUACGGAACG

Variants of: B1
Assay: yeast fitness relative to wild type (ratio to wild type); higher = fitter; tRNA-Arg(CCU), competitive growth, 37 C, YPD
Method in brief: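 Changes in genotype frequencies gave Darwinian fitness relative to wild type. Frequencies were read by 100-nucleotide paired-end sequencing of gene amplicons before and after pooled Saccharomyces cerevisiae strains, carrying tRNA-Arg(CCU) gene variants at the native locus, were competed in YPD at 37°C for 24 hours in six replicates. A genotype was kept only with ≥ 100 starting reads, and estimates < 0.5 were set to 0.5.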
For GUUACGUUGGCGUAAUGGUAACGCGUCUUCCUCCUGAGGAGAAGACUGCGGCUUCGAGUCCCGUACGGAACG, the yeast fitness was at most 0.5.
Work on GUUACGUUGGCGUAAUGGUAACGCGUUGCCCUGCUGAGGAGAAGACUGCGGGUUCGAGUCGCGUACGGAACG yielded a yeast fitness of at most 0.5.
In the case of GUUACGUUGGCGUAAUGGUAACGAGUCUCCCUCCUAAGGAGAAGACUGCGGGUUCGAGUCCCGUACAGAACG, the yeast fitness is reported as at most 0.5.
In the case of GUUACGUUGGCGUAAUGGUAAGGCGUCUCCCUCCUAAGGAGAAGACUGCGGGUUCGAGUCCCGUACGGCACG, the yeast fitness is reported as 0.538.
Variant GUUACGUUGGCGUAAUGGUAACGCGUCUACCUCCUAAGGAGAAGACUGCGGGUUCGAGUCCCGUACGGACCG has a yeast fitness of at most 0.5.
With GUUACGUUGGCGUAAUGGUAACGCGUCUCACUCCUAAGGAGAAGACUCCGGGUUCGAGUCCCGUACGGAACG the yeast fitness was at most 0.5.
GUUACGUUGGCGUAAUGGUAAAGCGUCUCCCUCCUAAGGAGAACACUGCGGGUUCGAGUCCCGUACGGAACG gave a yeast fitness of at most 0.5.
For GUUACGUUGGCGUAAUGGUAAUGCGUCUCCCUGCUAAGGAGAAGCCUGCGGGGUCGAGUCCCGUACGGCACG, the yeast fitness was 0.57.
In the case of GUUACGUUGGCGUAAUGGUAAAGCGUCUUCCUCCUAAGGAGAAGACUGCGGGUUCGAGUCCCGUACGGUACG, the yeast fitness is reported as at most 0.5.
Work on GUUACGUUGGUGUAAUGGUAACGCGUCUCCCACCUAACGAGAAGACAGCGGGUUCGAGUCCCGUACGGAACG yielded a yeast fitness of at most 0.5.
GUUACGUUGGCGUAAUGGUAACGAGUCUCCCUCCUAAGGACAAGACUGCGCGUUCGAGUCCCGUACGGAACG showed a yeast fitness of at most 0.5.
Variant GUUACGUUGGUGUAAUGGUAACGCGUCUCCCUCCUAAGGAGAAGACUGCGGGUUCCAGUCCGGUACGCAACG has a yeast fitness of at most 0.5.
GUUACGUUGGUGUGAUGGUAACGCGUCUCCCUCCUAAGGGGAAGACUGCCGGUUCGAGUCCCGUACGGAACG gave a yeast fitness of at most 0.5.
In the case of GUUACGUUGGCGUAAUGGUAACGCGUCUUCCUCCUAAGGAGAAGACUGCGGGUUCGAGUCCCGUACGGAACG, the yeast fitness is reported as 0.763.
Variant GUUACGUUGGCGUAAUGGUAACGCGUCUGCCUCCUAAGGAGAAGACUGCGGGUUCGAGUCCCGUACGGAACG has a yeast fitness of 0.618.
Variant GUUACGUUGGCGUAAUGGUAAGGCGUCUCCCUCCUAUGGAGAAGACAGCGGGUUCGAGUCCUGUACGGAACG has a yeast fitness of at most 0.5.
GUUACGUUGGCGUAAUGGUAAUGCGUCUCCCUCCUAAGGAGAAGACUGCGGGUUCGAGUCCCGUACGGAACG gave a yeast fitness of 0.789.
GUUACGUUGGCGUAAUGGUAAGGCGUCUCCCUCCUAAGGAGAAGACUGCGGGUUCGAGUCCCGUACGGAACG showed a yeast fitness of 0.65.
With GUUACGUUGGCGUAAUGGUAACGAGUCUCCCUCCUAAGGAGGAGACUGCGGGUUCGAGACCCGUACGGAACG the yeast fitness was at most 0.5.
Variant GUUACGUUGGCGUAAUGGUAACGCGUCUUCGUACUAAGGAGAAGACUGCGGGUUCGAGUCCCGUACGGAACG has a yeast fitness of at most 0.5.
With GUUACGUUGGCGUAAUGGUAAUGCGUCUCCCUCCUAAGGAGAAGACUGCGGGUUCGAGUCCCGUACGAAACG the yeast fitness was at most 0.5.
In the case of GUUACGUUGGCGUAAUGGUAACGCGUCUGCCUCCUAAGGUGAAGACUGCGGGUUAGAGUCCCGUACCGAACG, the yeast fitness is reported as at most 0.5.
Work on GUUACGUUGGCGUAAUGGUAAUGCGUCCCCCUCCUAAGGAGAAGACUGCGGGUUCGAGUCCCGUACGGAACG yielded a yeast fitness of at most 0.5.
Variant GUUACGUUGGUGUAAUGAUAACGCGUCUCCCUCCUAAGGAGAAGACUGCGGGUUCGAGUCCCGUCCGGAACG has a yeast fitness of 0.505.
GUUACGUUGGUGUAAUGGUAUCACGUCUCCCUCCUAAGGAGAAGACUGCGGGUUCGAGUCCCGCACAGAACG gave a yeast fitness of 0.581.
Work on GUUACGUUGGUGUAAUGGUAACGCGUCUCCCUCCUAAGGAAAAGACUGCGGGUUCGAGUGCCGUGCGGAACG yielded a yeast fitness of at most 0.5.
GUUACGUUGGCGUAAUGGUAACGGGUCGCCUUCCUAAGGAGAAGACUGCGGGUUCGAGUCCCGUACGGAACG showed a yeast fitness of at most 0.5.
Work on GUUACGUUGGCGUAAUGGUAAUGCGUCUCCCUCCUAAGGAGAAGACUCCGGGUUCGAGUCCCGUACGGAACG yielded a yeast fitness of at most 0.5.
In the case of GUUACGUUGGCGUAAUGGUAACGCGUCUUCCUCCUAGGCAGAAGACUGUGGGUUCGAGUCCCGUACAGAACG, the yeast fitness is reported as at most 0.5.
GUUACGUUGGCGUAAUGGUAAUGCGUCUCCCUCCUAAGGAGAAGACUGCGGGUUCGAGUCCCGUACGGACCG gave a yeast fitness of 0.663.
Work on GUUACGUUGGCGUAAUGGUAACGAGUCUCCCUCCUAAGGAGAAGACUGCGGCUUCGCGACCCAUACGGAACG yielded a yeast fitness of at most 0.5.
GUUACGUUGGUGUAAUGGUAACGCGUGUCCCUACUAAGGAGACGAAUGCGGGUUCGAGUCCCGUACGGAACG gave a yeast fitness of at most 0.5.
In the case of GUUACGUUGGCGUAAUGGUAAUGCGUCUCCCUCCUAAGGAGAAGACUGCGGGUUCGAGACCCGUACGGAACG, the yeast fitness is reported as at most 0.5.
For GUUACGUUGGCGUAAUGGUAACGAGCCUACCUCCUUAGGAGAAGACUGCGGGUUCGAGUUCCGUACGGAACG, the yeast fitness was at most 0.5.
With GUUACGUUGGCGUAAUGGUAACGCGUUUCCCUUCUUAGGAGAAGACUGCGGGUUCGAGUCCCCUACGGAACG the yeast fitness was at most 0.5.
Variant GUUACGUUGGGGUAAUGGGAACGCGUCUCCCUCCUAAGGAGAAGACUGCGGGCUCGAGUCCCGUCCGGAACG has a yeast fitness of 0.528.
Variant GUUACGUUGGCGUAAUGGUAACGUGUCUCCCUCCUAAGGAGAAGACUGCGGGUUCGAGUCCCGUUCGGAACG has a yeast fitness of at most 0.5.
In the case of GUUACGUUGGCGUAAUGGUAACGGGUCUCCCUCCUAAGGAGAACACUGCGGGUUCGAGUCCCGUACGGAUCG, the yeast fitness is reported as at most 0.5.
